Published values gathered from unrelated publications.
Protocols differ between the studies behind these lines.
Cell line: HepG2
Observed: cell growth or viability

Cc1ccc(-c2nc(Nc3ccc(C(=O)N4CCC(N5CCCC5)CC4)cc3)ncc2Cl)s1  CC50 (44 h): 9.3 µM
N=C(N)NCc1ccc(NC(=O)c2ccc(C(=O)Nc3ccc(C4=CCN(C(=N)N)CC4)nn3)cc2)cc1  CC50 (MTS; 24 h): 326 µM
O=C(NCCCN1CCOCC1)c1ccc(Nc2ncc(Cl)c(-c3ccc(Cl)s3)n2)cc1  CC50 (44 h): 4.9 µM
CCCCCCCCCCCC(=O)Nc1nc(N)nc2c1ncn2[C@H]1CO[C@@H](CO)O1  CC50: > 100 µM
COc1ccc(NC(=O)N2CCCCN3C[C@H](c4ccc(C#Cc5ccccc5)cc4)[C@@H]3C2)cc1  CC50: 10 µM
O=[N+]([O-])c1ccc(-c2nc3cccc(O)c3[nH]2)o1  CC50 (resazurin; 72 h): 37 µM
COC(=O)c1c(C)ncn1CC(c1cn(C)c2ccccc12)c1cn(C)c2ccccc12  CC50 (MTS; 24 h): > 20 µM
N=C(N)NCc1ccc(NC(=O)C23CCC(C(=O)Nc4ccc(C5=CCN(C(=N)N)CC5)cc4)(CC2)CC3)cc1  CC50 (MTS; 24 h): 253 µM
C[C@@H]1[C@H](O)[C@@H](C)/C=C/C=C/C=C/C=C/C=C/C=C/C=C/[C@H](O[C@@H]2O[C@H](C)[C@@H](O)[C@H](N)[C@@H]2O)C[C@@H]2O[C@](O)(C[C@@H](O)C[C@@H](O)[C@H](O)CC[C@@H](O)C[C@@H](O)CC(=O)O[C@H]1C)C[C@H](O)[C@H]2C(=O)O  CC50 (MTS; 24 h): 4.6 µM
N=C(N)NCc1ccc(NC(=O)c2ccc(C(=O)Nc3ccc(C4=CCN(C(=N)N)CC4)cc3)cn2)cc1  CC50 (MTS; 24 h): 739 µM
Cc1cc(Nc2ccc(S(F)(F)(F)(F)F)cc2)n2ncnc2n1  CC50: > 50 µM
COc1ccc(NC(=O)N2CCCCN3[C@H](CN(C)S(C)(=O)=O)[C@H](c4ccc(C#Cc5ccccc5)cc4)[C@@H]3C2)cc1  CC50: > 40 µM
COC(=O)c1c(C)ncn1CC(c1c[nH]c2ccccc12)c1c[nH]c2ccccc12  CC50 (MTS; 24 h): > 20 µM
CC(=O)Oc1ccccc1C(=O)O  CC50 (ATP luminescence): > 1000 µM
CCc1ncn(CC(c2c[nH]c3ccc(C)cc23)c2c[nH]c3ccc(C)cc23)c1C(=O)OC  CC50 (MTS; 24 h): > 20 µM
COc1cc(/C=C/C(=O)CC(=O)/C=C/c2ccc(O)c(OC)c2)ccc1O  CC50 (MTT; 24 h): ~42 µM
